pCIP destab – p/CIP-EGFP fusion destabilizers, primary screen, fluorescence, F442A cells; Q05BA5; 16 h; decrease of EGFP signal, % at 10 µM; 290,000 compounds, 0.01% hits; AID 1984, 2009;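 active = EGFP signal decrease of at least 30% at 10 µM or well 3 SD below plate mean, unless failing retest; inactive = the rest, including hits failing retest or dose response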
RAM network inh – inhibitors of the yeast RAM network, primary screen, dse1pr::URA3 reporter, 5-FOA selection | 190,000 compounds, 1.8% hits | AID 868, 2007 | S. cerevisiae dse1pr::URA3 reporter, 5-FOA growth OD615, 2 d; analog-sensitive cbk1-as2 kinase mutant strain | inhibition, % at 50 µM;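 active = inhibition above a set limit, 3 SD over mean compound inhibition, cut at about 8.4% in these data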;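 also: 0% = DMSO-only wells with no growth and 100% = 10 µM 1-NA-PP1 full growth; inhibition rescues growth on 5-FOA so higher OD means more RAM inhibition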
NCF1 inh – p47phox/p22phox peptide binding inhibitors, primary screen, biochemical, uHTS, NADPH oxidase regulatory subunit | Neutrophil cytosol factor 1 (Homo sapiens), P14598 | fluorescence polarization, 2 h | inhibition, % at 24.7 µM | 220,000 compounds, 0.53% hits;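 active = inhibition above about 30%, limit read from the data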;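 also: 0% = p47phox with labelled peptide and 100% = labelled peptide alone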
Dynein transport – inhibitors of GR-EGFP nuclear translocation, primary screen, dynein cargo transport inhibitor project, imaging, high-content, 3617.4 mouse cells | test concentration mostly 20 µM; stimulated with dexamethasone, 1 µM; active compounds read low | z-score, hits read low | 220,000 compounds, 0.47% hits | AID 1381, 2008;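 active = plate z-score of nuclear minus cytoplasmic receptor signal below a set negative limit, without overly bright fluorescence or cell loss, cut at about -3.5 in these data, passing the limit was not always enough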;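 also: z-score of nuclear minus cytoplasmic ring GR-EGFP intensity difference per well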
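Buffer or medium: tetracycline-free induction medium containing charcoal-stripped FBS / Reagent: dexamethasone agonist, 1.0 µM final, for 30 min / Technique: automated 10x imaging of fixed Hoechst-stained cells / Times: induction 48 h, compound 1 h, agonist 30 min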
* marks the source's active call; other numbers are inactive results. In the library only some 1.9% were active in any assay of this set; here they are far more common.

For CCOC(=O)c1cc2c(nc1N)CCCC2 the results were pCIP destab 11.4, NCF1 inh -10.2 and Dynein transport 0.222.
For Cc1ccc(S(=O)(=O)N2CCCC2C(=O)OCc2ccco2)cc1 (stereo not drawn) the results were pCIP destab -15.2, RAM network inh 3.5, NCF1 inh -18.4 and Dynein transport -1.17.
Cc1[nH]c2ccccc2c1/C=N/NS(=O)(=O)c1ccccc1 was read as pCIP destab -3.1, RAM network inh 0.5, NCF1 inh -10.5 and Dynein transport -1.23.
`O=C(O)CCC(=O)Nc1sc2c(c1C(=O)NC1CCCC1)CCCC2` gave pCIP destab 8.1.
For COc1ccc(C(=O)c2sc(Nc3ccccc3)nc2N)cc1 the results were pCIP destab -5.1.
Screening CCOC(=O)c1c(-c2ccc(C)o2)csc1NC(=O)CSc1nnnn1-c1ccccc1 returned pCIP destab -8.5, RAM network inh 8.6*, NCF1 inh -43.1 and Dynein transport -2.67.
`Cc1nc2ccc(NC(=O)c3cc([N+](=O)[O-])cc([N+](=O)[O-])c3Cl)cc2s1` gave pCIP destab -3.7, RAM network inh 1.1, NCF1 inh 10.7 and Dynein transport -3.58*.
CCOc1ccc(/C=N/NC(=O)c2nnn(-c3nonc3N)c2-c2ccc(OCC)cc2)cc1 was read as pCIP destab -8.4, RAM network inh 9.4*, NCF1 inh -3.4 and Dynein transport -0.536.
Screening Cc1ccc(C)c(-c2nnc(NC(=O)Cc3ccccc3)o2)c1 returned pCIP destab 4.1.
`CCn1c(=S)sc2c(=O)n(CC(=O)Nc3ccc(C(C)=O)cc3)c(C)nc21` gave pCIP destab 10.9.
`CCc1ccc(C(=O)COC(=O)c2cc([N+](=O)[O-])ccc2NCCO)cc1` gave pCIP destab 0.0, RAM network inh 10.5*, NCF1 inh -7.1 and Dynein transport 0.609.
`O=C(CSc1ccc(Cl)cc1)N1CCN(c2ncc(C(F)(F)F)cc2Cl)CC1` gave pCIP destab 4.3, RAM network inh 11.3*, NCF1 inh -15.7 and Dynein transport -1.32.
`CCOc1cc(/C=C2\SC(=S)N(C(C(=O)O)c3ccccc3)C2=O)ccc1O` (stereo not drawn) gave pCIP destab -119.1, NCF1 inh -201.7 and Dynein transport 0.322.
`Cc1ccc2nc(/C(C#N)=C/c3cn[nH]c3-c3ccc(F)cc3)[nH]c2c1` gave pCIP destab -11.3, RAM network inh 10.2*, NCF1 inh -50.5 and Dynein transport 2.34.
`O=C(OCc1ccc(F)cc1)c1ccc2c(c1)-c1ccccc1C2=O` gave pCIP destab -11.6, RAM network inh 10.5*, NCF1 inh -3.3 and Dynein transport -0.13.
Screening CCCCCCOc1ccc(-c2ccc(C#N)cn2)cc1 returned pCIP destab -6.0, RAM network inh 10.3*, NCF1 inh -1.6 and Dynein transport 2.45.
`O=C(Nc1ccc(S(=O)(=O)Nc2nccs2)cc1)c1cnc(Cl)c(Cl)c1` gave pCIP destab -15.2, NCF1 inh -61.7 and Dynein transport 2.56.
Screening C=CCOc1ccc(CNCC2CCCO2)cc1 (stereo not drawn) returned pCIP destab 0.6.
Screening Cc1ccc(N2C(=O)c3n[nH]c(C)c3C2c2ccccn2)cc1 (stereo not drawn) returned pCIP destab -87.3, RAM network inh 0.5, NCF1 inh 72.7* and Dynein transport 1.12.
For N#Cc1ccc(-c2ccccc2)nc1SCC(=O)c1cccc(Cl)c1 the results were pCIP destab -45.3, RAM network inh 8.1, NCF1 inh -16.7 and Dynein transport -0.491.
`CC(=O)Nc1ccc(S(=O)(=O)N(c2cccnc2)S(=O)(=O)c2ccc(NC(C)=O)cc2)cc1` gave pCIP destab -8.2, RAM network inh 10.0*, NCF1 inh -13.5 and Dynein transport 0.263.
For CCN1C(=O)S/C(=C/c2ccsc2)C1=O the results were pCIP destab -12.3, RAM network inh 0.8, NCF1 inh -8.2 and Dynein transport -1.01.
`COc1ccc(Cl)cc1C(=O)N(Cc1nc(-c2cccc(C)c2)no1)C(C)C` gave pCIP destab -14.7, RAM network inh 3.8, NCF1 inh -10.7 and Dynein transport 0.623.
For Cc1ccc(NC2=C(Cl)C(=O)OC2OC(=O)c2ccc(C)cc2)cc1 (stereo not drawn) the results were pCIP destab -8.6, RAM network inh 9.9*, NCF1 inh -33.4 and Dynein transport 0.195.
O=C(NC1CCCC1)c1cc2nc(-c3ccccc3)cc(-c3ccccc3)n2n1 was read as pCIP destab 0.2, NCF1 inh -17.8 and Dynein transport -0.331.
For COc1ccccc1N(CC(O)COc1ccccc1)S(=O)(=O)c1ccccc1 (stereo not drawn) the results were pCIP destab -0.1, RAM network inh 5.0, NCF1 inh -9.4 and Dynein transport -0.961.
O=C(/C=C/c1cc([N+](=O)[O-])ccc1OC(F)F)NCc1ccc(F)cc1 was read as pCIP destab -6.2, RAM network inh 8.7*, NCF1 inh -19.2 and Dynein transport -0.223.
Cc1ccccc1-n1nc(C(=O)c2cccs2)cc(-c2nc3ccccc3[nH]2)c1=N was read as pCIP destab 7.2, RAM network inh 3.2, NCF1 inh -7.8 and Dynein transport 1.03.
COc1ccc(OC)c(N)c1 was read as pCIP destab -6.1, RAM network inh 1.1, NCF1 inh 106.3* and Dynein transport 1.46.
Screening Cc1onc(-c2c(Cl)cccc2Cl)c1C(=O)N1CCN(c2ncccn2)CC1 returned pCIP destab -8.6, RAM network inh -0.2, NCF1 inh 54.9* and Dynein transport 0.904.
Screening Cc1cc(C(=O)N/N=C/c2cc(N=Nc3ccccc3)ccc2O)n[nH]1 returned pCIP destab -0.2, RAM network inh 3.5, NCF1 inh 34.9* and Dynein transport 1.3.
Screening COc1ccc(-c2noc(CCC(=O)N3CCN(c4cc(C)ccc4C)CC3)n2)cc1 returned pCIP destab -8.6, RAM network inh 3.7, NCF1 inh -17.0 and Dynein transport -0.597.
`N#Cc1c(SCC(N)=O)nsc1SCc1ccc(Cl)cc1` gave pCIP destab 12.3, RAM network inh 9.2*, NCF1 inh -6.4 and Dynein transport -0.817.
Screening Cc1ccc(N2C(=O)c3n[nH]c(C)c3C2c2ccco2)cc1 (stereo not drawn) returned pCIP destab -10.7, RAM network inh -0.8, NCF1 inh 46.4* and Dynein transport -0.151.
Screening C=CCN(C(=O)CCC(=O)Nc1cc(C)on1)C(C(=O)NC(C)(C)C)c1ccc(OC)cc1 (stereo not drawn) returned pCIP destab 0.5.

Bioassay records (PubChem BioAssay)
